In brackets after ≈: the same amount, converted by molar mass.
Columns and labels:
[1] = Growth inhibition of Plasmodium berghei was tested in vivo in male albino mice (Mus musculus) after oral administration of a dose of 100 mg/kg; format: functional; settings: read-out: GI
In short: (§1)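 Mice 25 ± 2 g infected iv on day 0 with 2×10^7 P. berghei ANKA-infected donor erythrocytes. Compound dissolved or suspended in 7% Tween-80, 3% ethanol in water, single dose 24 h post-infection (0.01 mL/g), 3 mice/group. Giemsa blood smears at day 3 (72 h post-infection). Parasitemia counted microscopically; reduction calculated versus untreated controls (=100%). ED50/90 determined by dose titration.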

[2] = Growth inhibition of Plasmodium berghei was tested in vivo in male albino mice (Mus musculus) after subcutaneous administration of a dose of 100 mg/kg; format: functional; settings: sc, read-out: GI; in short: as §1
[3] = system: Plasmodium falciparum; assay: In vitro antimalarial activity against chloroquine-sensitive Plasmodium falciparum NF54; format: functional, organism-based
In short: (§2)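 Asynchronous P. falciparum cultured in human type A+ erythrocytes, RPMI 1640 with 0.5% AlbuMAX, 25 mM HEPES, 25 mM NaHCO3 (pH 7.3), hypoxanthine, neomycin; 37 °C, 3% O2/4% CO2/93% N2. Compounds were dissolved in DMSO and titrated in duplicate over a 64-fold range. Initial parasitemia was 0.75% at 2.5% hematocrit. Growth was read by [3H]hypoxanthine incorporation, with label added 16 h before the end. IC50 was taken by linear interpolation.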

[4] = system: Plasmodium falciparum; assay: In vitro antimalarial activity against chloroquine-resistant Plasmodium falciparum K1; format: functional, organism-based; in short: as §2
[5] = Effective dose was determined in vivo for 50% parasite (Plasmodium berghei) reduction in the male albino mice after oral administration; format: functional; settings: Mus musculus; in short: as §1
[6] = Effective dose was determined in vivo for 50% parasite (Plasmodium berghei) reduction in the male albino mice after subcutaneous administration; format: functional; settings: Mus musculus, sc; for ED90: in the assay text read “90% parasite” for “50% parasite”; in short: as §1
[7] = Effective dose was determined in vivo for 90% parasite (Plasmodium berghei) reduction in the male albino mice after oral administration; format: functional; settings: Mus musculus; in short: as §1
[8] = Growth inhibition of Plasmodium berghei was tested in vivo in male albino mice (Mus musculus) after oral administration of a dose of 10 mg/kg; format: functional; settings: read-out: GI; in short: as §1
[9] = Growth inhibition of Plasmodium berghei was tested in vivo in male albino mice (Mus musculus) after subcutaneous administration of a dose of 10 mg/kg; format: functional; settings: sc, read-out: GI; in short: as §1
[10] = Effective dose was determined in vivo for 90% parasite (Plasmodium berghei) reduction in the male albino mice after subcutaneous administration; format: functional; settings: Mus musculus, sc; in short: as §1
[11] = Growth inhibition of Plasmodium berghei was tested in vivo in male albino mice (Mus musculus) after oral administration of a dose of 50 mg/kg; format: functional; settings: read-out: GI; in short: as §1
[12] = Growth inhibition of Plasmodium berghei was tested in vivo in male albino mice (Mus musculus) after subcutaneous administration of a dose of 50 mg/kg; format: functional; settings: sc, read-out: GI; in short: as §1

SMILES	inhibition in vivo at 100 mg/kg [1] [%]	inhibition in vivo at 100 mg/kg [2] [%]	IC50 [3] [ng/mL]	IC50 [4] [ng/mL]	also measured
CO/N=C(/C(=O)OC)c1ccccc1CCCCc1ccccc1C(F)(F)F	0	0	6.4 (≈ 16.3 nM)	15 (≈ 38.1 nM)	
CO/C=C(/C(=O)OC)c1ccccc1CSc1ccccc1C(F)(F)F	0	0	5.5 (≈ 14.4 nM)	29 (≈ 75.8 nM)	
CO/C=C(/C(=O)OC)c1ccccc1/C=C/C=C/c1ccc(C)cc1C			0.03 (≈ 0.0861 nM)	0.05 (≈ 0.143 nM)	ED50 [5]: 1.11 mg/kg; ED50 [6]: 0.33 mg/kg; ED90 [6]: 0.72 mg/kg; ED90 [7]: 2.65 mg/kg; inhibition in vivo at 10 mg/kg [8]: 100%; inhibition in vivo at 10 mg/kg [9]: 100%
CO/C=C(/C(=O)OC)c1ccccc1/C=C/c1ccc(-c2ccccc2C(F)(F)F)o1			0.39 (≈ 0.91 nM)	1.8 (≈ 4.2 nM)	
CO/C=C(/C(=O)OC)c1ccccc1/C=C/C=C/c1cccc(OC)c1[N+](=O)[O-]			0.11 (≈ 0.278 nM)	0.58 (≈ 1.47 nM)	
CO/C=C(/C(=O)OC)c1ccccc1/C=C/C=C/c1ccc(F)cc1Cl			0.06 (≈ 0.161 nM)	0.19 (≈ 0.51 nM)	inhibition in vivo at 10 mg/kg [8]: 92%; inhibition in vivo at 10 mg/kg [9]: 100%
CO/N=C(/C(=O)OC)c1ccccc1-c1ccc(-c2ccccc2C(F)(F)F)s1	0	0	23.7 (≈ 56.5 nM)	60.8 (≈ 145 nM)	
CO/N=C(\C(=O)OC)c1ccccc1C#CC#Cc1ccccc1C(F)(F)F	0	0	10.8 (≈ 28 nM)	25.8 (≈ 67 nM)	
CO/C=C(/C(=O)OC)c1ccccc1CCCCc1ccccc1C(F)(F)F	82	99	0.54 (≈ 1.38 nM)	1.53 (≈ 3.9 nM)	
CO/N=C(/C(=O)OC)c1ccccc1C#CC#Cc1ccccc1C(F)(F)F	0	0	1390 (≈ 3600 nM)	2280 (≈ 5910 nM)	
CO/C=C(/C(=O)OC)c1ccccc1/C=C/C=C/c1ccccc1C#N	0	0	0.52 (≈ 1.51 nM)	1.6 (≈ 4.63 nM)	
CO/N=C(/C(=O)OC)c1ccccc1/C=C/C=C/c1ccccc1C(F)(F)F	46	44	0.4 (≈ 1.03 nM)	1.4 (≈ 3.6 nM)	
CCN(CC)CCCC(C)Nc1ccnc2cc(Cl)ccc12 (stereo not drawn) [CHLOROQUINE]					ED50 [5]: 2.4 mg/kg; ED50 [6]: 1.5 mg/kg; ED90 [7]: 5 mg/kg; ED90 [10]: 3.3 mg/kg
CO/C=C(/C(=O)OC)c1ccccc1/C=C/C=C/c1cccc(Br)c1			6.1 (≈ 15.3 nM)	31.4 (≈ 78.6 nM)	inhibition in vivo at 50 mg/kg [11]: 0%; inhibition in vivo at 50 mg/kg [12]: 0%
CO/C=C(/C(=O)OC)c1ccccc1CO/N=C(\C)c1ccccc1C(F)(F)F	0	0	0.17 (≈ 0.417 nM)	0.65 (≈ 1.6 nM)	
CO/C=C(/C(=O)OC)c1ccccc1/C=C/C=C/c1ccc(Cl)cc1			0.52 (≈ 1.47 nM)	2 (≈ 5.64 nM)	inhibition in vivo at 50 mg/kg [11]: 0%; inhibition in vivo at 50 mg/kg [12]: 0%
CO/C=C(/C(=O)OC)c1cccc(/C=C/C=C/c2ccc(C(F)(F)F)cc2C(F)(F)F)c1	0	0	176 (≈ 385 nM)	396 (≈ 869 nM)	
CO/C=C(/C(=O)OC)c1ccccc1/C=C/C=C/c1ccccc1C(F)(F)F			0.06 (≈ 0.154 nM)	0.15 (≈ 0.386 nM)	inhibition in vivo at 10 mg/kg [8]: 99%; inhibition in vivo at 10 mg/kg [9]: 100%
CO/C=C(/C(=O)OC)c1ccc(/C=C/C=C/c2ccc(C(F)(F)F)cc2C(F)(F)F)cc1	0	0	> 5000	> 5000	
CO/C=C(/C(=O)OC)c1ccccc1/C=C/CSc1ccccc1C(F)(F)F	46	91	1.75 (≈ 4.28 nM)	2.51 (≈ 6.15 nM)	
CO/C=C(/C(=O)OC)c1ccccc1/C=C/C=C/c1cccc(C(F)(F)F)c1			7.8 (≈ 20.1 nM)	16.7 (≈ 43 nM)	inhibition in vivo at 50 mg/kg [11]: 0%; inhibition in vivo at 50 mg/kg [12]: 0%
CO/C=C(/C(=O)OC)c1ccccc1/C=C/C=C/c1ccccc1			0.8 (≈ 2.5 nM)	3.7 (≈ 11.5 nM)	inhibition in vivo at 50 mg/kg [11]: 0%; inhibition in vivo at 50 mg/kg [12]: 0%
CO/C=C(/C(=O)OC)c1ccccc1/C=C/C=C/c1ccc(Cl)cc1Cl			0.03 (≈ 0.0771 nM)	0.1 (≈ 0.257 nM)	ED50 [5]: 1.07 mg/kg; ED50 [6]: 0.69 mg/kg; ED90 [6]: 1.8 mg/kg; ED90 [7]: 4.03 mg/kg; inhibition in vivo at 10 mg/kg [8]: 100%; inhibition in vivo at 10 mg/kg [9]: 100%
O=C1C(O)=C([C@H]2CC[C@H](c3ccc(Cl)cc3)CC2)C(=O)c2ccccc21 [ATOVAQUONE]			0.11 (≈ 0.3 nM)	0.41 (≈ 1.12 nM)	ED50 [5]: 0.05 mg/kg; ED50 [6]: 0.04 mg/kg; ED90 [7]: 0.1 mg/kg; ED90 [10]: 0.9 mg/kg
CO/C=C(/C(=O)OC)c1ccccc1/C=C/C=C/c1cccc(F)c1			1.5 (≈ 4.43 nM)	8.4 (≈ 24.8 nM)	inhibition in vivo at 50 mg/kg [11]: 0%; inhibition in vivo at 50 mg/kg [12]: 0%
CO/C=C(/C(=O)OC)c1ccccc1/C=C/c1ccccc1C(F)(F)F	0	0	3.01 (≈ 8.31 nM)	7.8 (≈ 21.5 nM)	
CO/C=C(/C(=O)OC)c1ccccc1/C=C/C=C/c1ccccc1Cl			0.09 (≈ 0.254 nM)	0.39 (≈ 1.1 nM)	inhibition in vivo at 10 mg/kg [8]: 41%; inhibition in vivo at 10 mg/kg [9]: 77%
CO/C=C(/C(=O)OC)c1ccccc1/C=C/C=C/c1ccc(C(F)(F)F)cc1C(F)(F)F			0.06 (≈ 0.131 nM)	0.13 (≈ 0.285 nM)	inhibition in vivo at 10 mg/kg [8]: 100%; inhibition in vivo at 10 mg/kg [9]: 100%
